For experiment [1], the target named is T1, Serine/threonine-protein kinase Chk1 (Homo sapiens) (UniProt O14757).
T1 sequence (whole entry): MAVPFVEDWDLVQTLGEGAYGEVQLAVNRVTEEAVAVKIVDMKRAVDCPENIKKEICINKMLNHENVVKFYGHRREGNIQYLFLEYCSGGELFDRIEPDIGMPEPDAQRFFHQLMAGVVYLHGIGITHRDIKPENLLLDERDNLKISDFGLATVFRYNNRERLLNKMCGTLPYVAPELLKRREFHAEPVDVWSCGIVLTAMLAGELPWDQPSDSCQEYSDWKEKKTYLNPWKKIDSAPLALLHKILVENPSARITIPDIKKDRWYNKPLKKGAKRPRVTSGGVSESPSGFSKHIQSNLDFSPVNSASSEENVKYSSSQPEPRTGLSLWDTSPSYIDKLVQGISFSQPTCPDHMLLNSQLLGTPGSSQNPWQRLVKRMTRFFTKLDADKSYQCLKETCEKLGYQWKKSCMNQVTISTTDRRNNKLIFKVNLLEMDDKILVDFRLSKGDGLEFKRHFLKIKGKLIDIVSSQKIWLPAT
Put plainly: Inhibition of human recombinant Chk1 at 10 uM. The method, boiled down: (§1)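 Chk1 activity measured by K-LISA checkpoint kit ELISA, following phosphorylation of a Cdc25 substrate peptide. Absorbance read at 450/540 nm. Inhibition calculated from activity with versus without compound. IC50 is the concentration inhibiting peptide phosphorylation. Values are the mean of three separate determinations.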

The test system of the next experiment is ML-1a. Put plainly: Cytotoxicity against human ML-1a cells up to 10 uM after 48 hrs. The experiment is classed as functional, cell-based. The method, boiled down:
(§2)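 Cells grown in RPMI 1640 with 10% FBS at 37 °C, 5% CO2. Exponentially growing cells seeded, treated after 24 h with compound for 48 h. Viability read by CCK-8 (2 h development, absorbance 450 nm), expressed as percent of untreated control. Three separate experiments, each in triplicate.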

For experiment [2], the target named is T2, Serine/threonine-protein kinase Chk1 (Homo sapiens, UniProt O14757).
T2 sequence (O14757 whole entry): T1 sequence (whole entry)
In words: Inhibition of human recombinant Chk1. The method, boiled down:
as §1

A further experiment concerns CCRF-CEM. In words: Cytotoxicity against human CCRF-CEM cells up to 10 uM after 48 hrs. The experiment is classed as functional, cell-based. In outline: as §2
A short description of experiment [3]: Inhibition of CAMK2 at 0.1 uM. The method, boiled down:
(§3)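 Kinase panel run per ProfilerPro kit protocol. Compounds preincubated with enzyme 15 min at room temperature. Reaction started with peptide substrate (fixed 1.5 µM) and ATP at apparent Km, run 90 min, then stopped with termination buffer. Tested in duplicate. Read by microfluidic mobility-shift (Caliper), with product/(product+substrate) ratio as signal.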

The target of experiment [4] is T3, Calcium/calmodulin-dependent protein kinase type IV (Homo sapiens) (UniProt Q16566).
T3 sequence (whole entry): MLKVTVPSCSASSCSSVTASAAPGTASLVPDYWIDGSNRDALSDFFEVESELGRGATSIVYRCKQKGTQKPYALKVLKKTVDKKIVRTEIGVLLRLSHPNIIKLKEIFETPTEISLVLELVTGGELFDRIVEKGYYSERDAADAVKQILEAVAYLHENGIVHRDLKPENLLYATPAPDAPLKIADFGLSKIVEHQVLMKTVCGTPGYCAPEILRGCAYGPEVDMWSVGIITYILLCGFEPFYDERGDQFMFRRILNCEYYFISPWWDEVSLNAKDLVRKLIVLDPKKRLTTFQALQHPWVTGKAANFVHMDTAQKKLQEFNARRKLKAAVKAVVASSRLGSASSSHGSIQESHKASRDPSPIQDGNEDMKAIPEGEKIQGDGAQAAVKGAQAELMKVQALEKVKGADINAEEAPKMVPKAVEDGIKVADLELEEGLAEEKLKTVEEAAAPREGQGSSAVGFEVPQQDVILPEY
Put plainly: Inhibition of CAMK4 at 0.1 uM. In outline: as §3

For experiment [5], the target named is T4, Serine/threonine-protein kinase D2 (Homo sapiens) (UniProt Q9BZL6).
T4 sequence (whole entry): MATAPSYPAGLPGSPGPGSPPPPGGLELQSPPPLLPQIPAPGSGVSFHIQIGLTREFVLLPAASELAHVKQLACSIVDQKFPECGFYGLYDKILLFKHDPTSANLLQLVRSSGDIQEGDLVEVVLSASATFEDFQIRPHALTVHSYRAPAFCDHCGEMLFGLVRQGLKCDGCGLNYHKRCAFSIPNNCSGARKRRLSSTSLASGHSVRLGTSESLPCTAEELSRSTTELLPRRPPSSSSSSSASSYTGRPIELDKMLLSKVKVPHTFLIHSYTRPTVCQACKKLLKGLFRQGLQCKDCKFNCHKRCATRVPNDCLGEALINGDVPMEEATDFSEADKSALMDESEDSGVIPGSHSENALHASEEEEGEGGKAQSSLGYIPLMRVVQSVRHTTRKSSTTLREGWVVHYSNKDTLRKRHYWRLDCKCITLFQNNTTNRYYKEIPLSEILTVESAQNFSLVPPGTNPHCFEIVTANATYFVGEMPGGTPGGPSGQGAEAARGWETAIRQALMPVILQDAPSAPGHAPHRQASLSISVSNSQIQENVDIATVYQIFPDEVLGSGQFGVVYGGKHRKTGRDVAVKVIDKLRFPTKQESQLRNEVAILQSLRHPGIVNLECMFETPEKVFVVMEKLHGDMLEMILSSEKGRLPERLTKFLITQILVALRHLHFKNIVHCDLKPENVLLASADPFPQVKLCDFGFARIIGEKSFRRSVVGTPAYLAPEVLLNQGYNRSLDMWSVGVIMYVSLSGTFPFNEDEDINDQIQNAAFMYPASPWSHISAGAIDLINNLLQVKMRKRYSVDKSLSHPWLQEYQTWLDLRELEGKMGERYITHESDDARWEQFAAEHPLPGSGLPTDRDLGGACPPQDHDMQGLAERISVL
In words: Inhibition of PKD2 at 0.1 uM. In outline:
as §3

Experiment [6] addresses T5, Aurora kinase A (Homo sapiens) (UniProt O14965).
T5 sequence (whole entry): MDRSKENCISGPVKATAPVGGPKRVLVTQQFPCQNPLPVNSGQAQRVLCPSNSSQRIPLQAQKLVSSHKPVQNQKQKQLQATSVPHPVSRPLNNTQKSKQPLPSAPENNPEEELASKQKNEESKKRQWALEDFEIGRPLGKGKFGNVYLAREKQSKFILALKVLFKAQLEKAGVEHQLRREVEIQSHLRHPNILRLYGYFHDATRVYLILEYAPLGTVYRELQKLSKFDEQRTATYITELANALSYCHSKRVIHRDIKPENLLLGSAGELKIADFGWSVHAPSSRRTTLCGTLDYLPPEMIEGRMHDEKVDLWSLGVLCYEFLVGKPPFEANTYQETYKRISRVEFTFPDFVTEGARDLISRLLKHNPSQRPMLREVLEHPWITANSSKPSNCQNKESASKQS
In words: Inhibition of aurora A at 0.1 uM. In outline: as §3

For experiment [7], the target named is Serine/threonine-protein kinase pim-2 (Homo sapiens) (UniProt Q9P1W9). In words: Inhibition of PIM2 at 0.1 uM. In outline: as §3
Sequence of Serine/threonine-protein kinase pim-2 (Homo sapiens) (Q9P1W9 whole entry, looked up): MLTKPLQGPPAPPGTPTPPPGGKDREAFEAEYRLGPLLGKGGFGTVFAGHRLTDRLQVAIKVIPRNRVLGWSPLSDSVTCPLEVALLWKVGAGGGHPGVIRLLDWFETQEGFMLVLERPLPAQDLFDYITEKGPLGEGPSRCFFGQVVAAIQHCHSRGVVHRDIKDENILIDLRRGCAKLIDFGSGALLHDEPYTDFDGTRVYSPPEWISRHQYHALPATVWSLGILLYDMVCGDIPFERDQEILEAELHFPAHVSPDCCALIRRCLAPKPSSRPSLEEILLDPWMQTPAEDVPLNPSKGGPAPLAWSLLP
In experiment [8] the target is Serine/threonine-protein kinase MARK1 (Homo sapiens) (UniProt Q9P0L2). Put plainly: Inhibition of MARK1 at 0.1 uM. In outline: as §3
Sequence of Serine/threonine-protein kinase MARK1 (Homo sapiens) (Q9P0L2 whole entry, looked up): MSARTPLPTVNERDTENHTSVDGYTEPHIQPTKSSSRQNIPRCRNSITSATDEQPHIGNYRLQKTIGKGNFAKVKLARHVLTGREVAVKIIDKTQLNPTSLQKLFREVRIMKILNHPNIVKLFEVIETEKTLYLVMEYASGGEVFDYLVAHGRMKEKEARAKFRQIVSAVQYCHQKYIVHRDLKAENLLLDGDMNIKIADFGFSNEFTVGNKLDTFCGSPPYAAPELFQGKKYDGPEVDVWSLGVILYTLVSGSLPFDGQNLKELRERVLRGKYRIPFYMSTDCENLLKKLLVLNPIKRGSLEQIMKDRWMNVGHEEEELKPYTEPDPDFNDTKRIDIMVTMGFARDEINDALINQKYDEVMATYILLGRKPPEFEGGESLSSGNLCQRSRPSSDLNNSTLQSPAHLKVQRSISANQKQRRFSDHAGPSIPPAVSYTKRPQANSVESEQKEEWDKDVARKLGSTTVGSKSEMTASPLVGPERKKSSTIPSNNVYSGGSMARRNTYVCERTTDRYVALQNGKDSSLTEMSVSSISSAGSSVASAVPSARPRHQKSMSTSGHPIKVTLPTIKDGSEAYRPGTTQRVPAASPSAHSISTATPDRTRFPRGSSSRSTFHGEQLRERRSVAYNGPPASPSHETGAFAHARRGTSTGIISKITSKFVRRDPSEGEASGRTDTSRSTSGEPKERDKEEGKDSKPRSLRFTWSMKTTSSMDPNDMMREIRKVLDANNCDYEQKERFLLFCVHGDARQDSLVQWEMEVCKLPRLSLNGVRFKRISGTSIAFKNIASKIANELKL
The target in experiment [9] is T6, 5'-AMP-activated protein kinase subunit beta-1 (Homo sapiens) (UniProt Q9Y478).
T6 sequence (whole entry): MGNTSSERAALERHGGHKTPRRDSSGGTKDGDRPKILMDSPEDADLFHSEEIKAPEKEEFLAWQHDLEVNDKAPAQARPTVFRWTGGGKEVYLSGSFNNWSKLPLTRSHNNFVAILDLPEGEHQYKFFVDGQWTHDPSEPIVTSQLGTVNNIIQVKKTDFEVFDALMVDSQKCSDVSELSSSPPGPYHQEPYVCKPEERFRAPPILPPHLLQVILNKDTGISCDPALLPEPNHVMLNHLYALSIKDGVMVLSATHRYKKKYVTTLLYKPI
In words: Inhibition of AMPK at 0.1 uM. In outline: as §3

The target in experiment [10] is Serine/threonine-protein kinase Chk2 (Homo sapiens) (UniProt O96017). Put plainly: Inhibition of Chk2 at 0.1 uM. The method, boiled down: as §3
Sequence of Serine/threonine-protein kinase Chk2 (Homo sapiens) (O96017 whole entry): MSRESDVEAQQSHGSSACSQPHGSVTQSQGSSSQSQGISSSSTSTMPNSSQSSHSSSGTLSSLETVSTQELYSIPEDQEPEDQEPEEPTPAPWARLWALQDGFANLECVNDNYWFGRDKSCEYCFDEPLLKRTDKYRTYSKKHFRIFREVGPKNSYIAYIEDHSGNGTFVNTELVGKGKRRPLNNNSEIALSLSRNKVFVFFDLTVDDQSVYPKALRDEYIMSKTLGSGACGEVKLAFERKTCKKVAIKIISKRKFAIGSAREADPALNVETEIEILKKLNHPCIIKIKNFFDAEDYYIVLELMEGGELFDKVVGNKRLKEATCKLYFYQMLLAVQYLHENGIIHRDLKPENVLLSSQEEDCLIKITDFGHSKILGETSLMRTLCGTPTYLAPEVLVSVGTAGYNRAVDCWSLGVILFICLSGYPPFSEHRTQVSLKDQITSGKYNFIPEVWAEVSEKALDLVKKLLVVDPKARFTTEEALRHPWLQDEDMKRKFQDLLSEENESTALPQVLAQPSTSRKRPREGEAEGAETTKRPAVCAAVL
For a further experiment, the system named is HeLa. Put plainly: Cytotoxicity against human HeLa cells assessed as potentiation of SN-38-induced induction of DNA damaging activity at 5 uM after 48 hrs. The experiment is classed as functional. In outline: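 HeLa cells kept in MEM with 10% FBS and 1% nonessential amino acids at 37 °C, 5% CO2. Seeded cells treated after 24 h with SN-38, with or without test compound, for 48 h. Live cells measured by CCK-8 (2 h, A450), viability as percent of untreated control. Three experiments in triplicate.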

Activity calls are given as the source filed them. No cut-off for these calls is given here.

What is called inhibition is the change of the read-out against control, counted positive when it falls. On to `CC(C)(C)OC(=O)c1cc2c(c3c1[nH]c1ccccc13)C(=O)NC2=O`, for which, in experiment [1], the inhibition was determined as 1%.
Broadly, the IC50 is the midpoint of a concentration-inhibition curve. Consider `N=C(N)NCCCNC(=O)c1cccc(CNC(=O)c2cc3c(c4c2[nH]c2ccccc24)C(=O)NC3=O)c1`, for which the outcome in the experiment with ML-1a and in the experiment on CCRF-CEM was inactive. For the same compound, the half-maximal inhibitory concentration (IC50) in [2] is 235 nM.
For the compound `O=C1NC(=O)c2c1cc(C(=O)NCc1ccccc1)c1[nH]c3ccccc3c21`, the half-inhibitory concentration (IC50) in experiment [2] came to 9000 nM. The inhibition in [1] is 71%.
As to `N#Cc1cccc(CNC(=O)c2cc3c(c4c2[nH]c2ccccc24)C(=O)NC3=O)c1`, the inhibition in experiment [1] stood at 48%.
Turning to `NCCCNC(=O)c1cccc(CNC(=O)c2cc3c(c4c2[nH]c2ccccc24)C(=O)NC3=O)c1`, the result with ML-1a and with CCRF-CEM was inactive. Further, in experiment [2], the IC50 was 251 nM.
`N#Cc1ccc(CNC(=O)c2cc3c(c4c2[nH]c2ccccc24)C(=O)NC3=O)cc1`: in experiment [1], the inhibition was 46%.
As for `NCCCNC(=O)c1cccc(CNC(=O)c2cc3c(c4c2[nH]c2ccc(O)cc24)C(=O)NC3=O)c1`, the outcome in the experiment on ML-1a and in the experiment on CCRF-CEM was inactive. Besides, the IC50 in experiment [2] turned out to be 46 nM.
For `NCCNC(=O)c1cccc(CNC(=O)c2cc3c(c4c2[nH]c2ccccc24)C(=O)NC3=O)c1`, the result with ML-1a and in the experiment with CCRF-CEM was inactive. The concentration for half-maximal inhibition (IC50) in [2] was determined as 336 nM.
As for `NC(=O)c1ccc(CNC(=O)c2cc3c(c4c2[nH]c2ccccc24)C(=O)NC3=O)cc1`, the inhibition in experiment [1] was found to be 27%.
Regarding `NC(=O)c1cccc(CNC(=O)c2cc3c(c4c2[nH]c2ccccc24)C(=O)NC3=O)c1`, the inhibition result in experiment [3], in experiment [4], in [5], in [6], in [7] and in [8] was “Active” throughout. Also, the inhibition result in [9] and in [10] was “Active” throughout. The outcome with ML-1a and with CCRF-CEM was inactive. In addition, the IC50 in experiment [2] was determined as 448 nM. For the same compound, the inhibition in experiment [1] was 83%.
Turning to `CN[C@@H]1C[C@H]2O[C@@](C)([C@@H]1OC)n1c3ccccc3c3c4c(c5c6ccccc6n2c5c31)C(=O)N[C@H]4O`, the result in the experiment with ML-1a and in the experiment with CCRF-CEM was inactive.
In the case of `O=C1NC(=O)c2c1cc(C(=O)O)c1[nH]c3ccccc3c21`, the inhibition in [1] amounted to 46%.
With `Cl.NCCNC(=O)c1cccc(CNC(=O)c2cc3c(c4c2[nH]c2ccc(O)cc24)C(=O)NC3=O)c1`, the outcome with ML-1a and in the experiment on CCRF-CEM was inactive. Moreover, the IC50 in [2] was 31 nM. Further, in the experiment with HeLa, the “fold change (FC)” value is on record as 4.
With `N=C(N)NCCCNC(=O)c1cccc(CNC(=O)c2cc3c(c4c2[nH]c2ccc(O)cc24)C(=O)NC3=O)c1`, the result in the experiment on ML-1a and in the experiment on CCRF-CEM was inactive. Also, in experiment [2], the IC50 amounted to 22 nM.
Consider `N=C(N)NCCNC(=O)c1cccc(CNC(=O)c2cc3c(c4c2[nH]c2ccccc24)C(=O)NC3=O)c1`, for which the result in the experiment with ML-1a and in the experiment on CCRF-CEM was inactive. In addition, the IC50 in [2] was found to be 123 nM.
In the case of `N=C(N)NCCNC(=O)c1cccc(CNC(=O)c2cc3c(c4c2[nH]c2ccc(O)cc24)C(=O)NC3=O)c1`, the outcome in the experiment on ML-1a and in the experiment with CCRF-CEM was inactive. Also, in experiment [2], the half-maximal inhibitory concentration (IC50) came out at 2.8 nM.

The record behind these values is ChEMBL document CHEMBL1275361, “Synthesis and evaluation of 5-substituted 9-hydroxypyrrolo[3,4-c]carbazole-1,3(2H,6H)-diones as check point 1 kinase inhibitors” (Bioorg Med Chem, 2010).
